Test results from ChEMBL document CHEMBL1125181, “Naphthosultam derivatives: a new class of potent and selective 5-HT2 antagonists” (J Med Chem, 1991).

Experiments:
[1] = target: Serotonin 2 (5-HT2) receptor (Rattus norvegicus, UniProt P30994+P08909+P14842); test: The concentration required to inhibit [3H]ketanserin binding to 5-hydroxytryptamine 2 receptor in rat brain membranes (in vitro); format: cell membranes
Method in brief: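 Male Sprague-Dawley rat cortical membranes (0.15 mg/mL protein) in Tris-HCl pH 7.6 with BSA 2 mg/mL. Incubated 15 min at 37 °C with compound and [3H]ketanserin (final 0.4 nM). Nonspecific binding from 10⁻⁶ M methysergide. Filtration and scintillation counting. IC50 by nonlinear regression; mean of at least 2 runs, 6 concentrations in triplicate.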

[2] = target: T1, Adrenergic receptor alpha-1 (Rattus norvegicus, UniProt P15823+P23944+P43140); test: The concentration required to inhibit [3H]prazosin binding to Alpha-1 adrenergic receptor in rat brain membranes was measured (in vitro); format: cell membranes
T1 sequence (P15823 whole entry): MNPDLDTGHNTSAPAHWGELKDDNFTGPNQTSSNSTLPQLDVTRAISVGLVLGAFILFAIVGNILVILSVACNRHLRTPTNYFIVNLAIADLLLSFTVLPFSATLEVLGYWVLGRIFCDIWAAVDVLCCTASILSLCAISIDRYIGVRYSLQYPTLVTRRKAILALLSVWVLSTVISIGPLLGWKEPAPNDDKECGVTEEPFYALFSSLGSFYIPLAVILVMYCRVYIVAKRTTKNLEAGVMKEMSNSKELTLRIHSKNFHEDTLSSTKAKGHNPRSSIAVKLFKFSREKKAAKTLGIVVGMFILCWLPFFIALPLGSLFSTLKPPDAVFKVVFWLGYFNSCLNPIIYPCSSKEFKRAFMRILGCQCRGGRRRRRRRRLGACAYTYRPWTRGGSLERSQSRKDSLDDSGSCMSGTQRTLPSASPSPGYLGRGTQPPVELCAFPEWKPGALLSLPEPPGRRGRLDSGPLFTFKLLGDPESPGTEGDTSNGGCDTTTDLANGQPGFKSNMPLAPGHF
T1 sequence (P23944 whole entry): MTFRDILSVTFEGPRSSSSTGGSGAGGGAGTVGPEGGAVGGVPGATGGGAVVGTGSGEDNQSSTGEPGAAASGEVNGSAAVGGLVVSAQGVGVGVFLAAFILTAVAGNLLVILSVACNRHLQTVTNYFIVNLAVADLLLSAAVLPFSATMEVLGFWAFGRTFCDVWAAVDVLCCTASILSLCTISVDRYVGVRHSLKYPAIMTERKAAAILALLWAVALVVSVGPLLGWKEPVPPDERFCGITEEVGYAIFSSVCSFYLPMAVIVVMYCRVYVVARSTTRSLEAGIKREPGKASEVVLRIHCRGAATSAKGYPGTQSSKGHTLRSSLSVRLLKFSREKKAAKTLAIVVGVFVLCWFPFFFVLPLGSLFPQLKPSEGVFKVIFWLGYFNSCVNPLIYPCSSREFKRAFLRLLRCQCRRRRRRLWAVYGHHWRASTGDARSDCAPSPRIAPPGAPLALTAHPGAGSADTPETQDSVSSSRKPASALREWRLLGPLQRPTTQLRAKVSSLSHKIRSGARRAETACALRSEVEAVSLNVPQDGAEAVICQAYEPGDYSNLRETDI
T1 sequence (P43140 whole entry): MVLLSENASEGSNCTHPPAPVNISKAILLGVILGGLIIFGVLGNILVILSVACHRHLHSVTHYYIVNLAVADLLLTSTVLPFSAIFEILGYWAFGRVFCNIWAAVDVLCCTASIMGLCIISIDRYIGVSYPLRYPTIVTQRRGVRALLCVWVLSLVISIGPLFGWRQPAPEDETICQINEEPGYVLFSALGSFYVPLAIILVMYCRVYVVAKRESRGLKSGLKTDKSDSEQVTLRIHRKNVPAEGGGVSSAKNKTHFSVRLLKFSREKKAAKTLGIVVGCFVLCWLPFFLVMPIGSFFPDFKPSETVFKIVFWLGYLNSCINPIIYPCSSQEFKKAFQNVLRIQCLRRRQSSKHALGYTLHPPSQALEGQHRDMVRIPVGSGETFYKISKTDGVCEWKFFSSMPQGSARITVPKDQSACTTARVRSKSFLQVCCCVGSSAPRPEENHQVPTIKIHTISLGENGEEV

[3] = target: T2, D(2) dopamine receptor (Rattus norvegicus, UniProt P61169); test: The concentration required to inhibit [3H]spiperone binding to dopamine receptor D2 in rat brain membranes (in vitro); format: cell membranes
T2 sequence (P61169 whole entry): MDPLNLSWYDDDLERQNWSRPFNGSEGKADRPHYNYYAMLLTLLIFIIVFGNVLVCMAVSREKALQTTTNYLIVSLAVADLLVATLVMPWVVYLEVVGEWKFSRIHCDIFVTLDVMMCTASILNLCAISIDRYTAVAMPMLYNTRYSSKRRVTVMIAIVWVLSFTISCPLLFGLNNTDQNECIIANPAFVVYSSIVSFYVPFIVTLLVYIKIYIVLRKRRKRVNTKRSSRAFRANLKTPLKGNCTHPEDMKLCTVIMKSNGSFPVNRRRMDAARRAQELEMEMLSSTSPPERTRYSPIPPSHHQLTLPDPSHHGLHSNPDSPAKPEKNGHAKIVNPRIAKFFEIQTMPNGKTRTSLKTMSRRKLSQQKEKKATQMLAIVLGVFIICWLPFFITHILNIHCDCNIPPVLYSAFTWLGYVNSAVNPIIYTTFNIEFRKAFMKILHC
Method in brief: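 Rat striatal membranes (0.05 mg/mL protein) in Tris-HCl with BSA 2 mg/mL, NaCl, cinanserin 10⁻⁶ M and compound. [3H]spiperone (final 0.05 nM) added after 5 min, incubation continued 40 min. Nonspecific binding from 10⁻⁶ M sulpiride. Filtration and scintillation counting.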

[4] = target: T1, Adrenergic receptor alpha-1; test: Binding constant against Alpha-1 adrenergic receptor (in vitro); format: protein assay
Method in brief: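 Male Sprague-Dawley rat cerebrocortical membranes (0.15 mg/mL protein) in Tris-HCl pH 7.6 with BSA 2 mg/mL. Incubated 40 min at 25 °C with compound and [3H]prazosin (final 0.065 nM). Nonspecific binding from 10⁻⁶ M phentolamine. Filtration and scintillation counting. IC50 values are the mean of at least 2 runs, each with 6 concentrations in triplicate.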

[5] = target: T2, D(2) dopamine receptor; test: Binding constant against dopamine receptor D2 (in vitro)
Method in brief: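 Rat striatal membranes (0.05 mg protein/mL, Tris-HCl with 2 mg/mL BSA, NaCl, 10^-6 M cinanserin) preincubated 5 min with test compound. [3H]spiperone (final 0.05 nM) then added for a further 40 min. Nonspecific binding defined with 10^-6 M sulpiride. Read-out by filtration and scintillation counting.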

[6] = target: Histamine H1 receptor (Cavia porcellus, UniProt P31389); test: Binding constant against histamine H1 receptor (in vitro)
Histamine H1 receptor, sequence (P31389 whole entry): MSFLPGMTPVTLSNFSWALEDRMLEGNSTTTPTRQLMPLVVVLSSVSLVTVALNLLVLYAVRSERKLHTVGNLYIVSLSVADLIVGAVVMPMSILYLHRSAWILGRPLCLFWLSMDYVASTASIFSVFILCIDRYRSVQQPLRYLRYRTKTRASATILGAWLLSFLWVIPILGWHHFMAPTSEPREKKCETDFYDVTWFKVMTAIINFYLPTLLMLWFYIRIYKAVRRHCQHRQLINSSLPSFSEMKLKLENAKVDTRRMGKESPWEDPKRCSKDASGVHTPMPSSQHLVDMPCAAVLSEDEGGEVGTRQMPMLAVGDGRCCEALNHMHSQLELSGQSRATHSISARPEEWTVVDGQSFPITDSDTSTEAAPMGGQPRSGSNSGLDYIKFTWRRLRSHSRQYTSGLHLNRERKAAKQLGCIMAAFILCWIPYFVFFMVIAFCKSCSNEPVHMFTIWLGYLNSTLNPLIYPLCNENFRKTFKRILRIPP
Method in brief: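 Male guinea pig cerebellar membranes (0.35 mg/mL protein) in 50 mM sodium phosphate pH 7.5. Incubated 30 min at 25 °C with compound and [3H]mepyramine (final 0.7 nM). Nonspecific binding from 10⁻⁶ M promethazine. Filtration through glass-fibre filters and liquid scintillation counting.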

[7] = tested on: Mus musculus; test: The concentration required to induce head twich in mice when given po (in vivo); format: functional
Method in brief: (§1)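 Mice, 6 per dose, dosed sc 60 min or po 90 min before mescaline 50 mg/kg ip. Observed for 2 min starting 15 min after mescaline; head twitches scored as all-or-none.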

[8] = tested on: Mus musculus; test: The concentration required to induce head twich in mice when given sc (in vivo); format: functional; method in brief: as §1
[9] = tested on: Rattus norvegicus; test: The concentration required to induce head twich for 16 hours in rats when given po (in vivo); format: functional
Method in brief: (§2)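 Rats, 6 per dose, dosed sc or po, then given mescaline 20 mg/kg iv 1 h later (6 or 16 h later for duration of action). Head twitches counted for 15 min from injection. Fewer than 3 twitches counted as antagonism.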

[10] = tested on: Rattus norvegicus; test: The concentration required to induce head twich for 6 hours in rats when given po (in vivo); format: functional; method in brief: as §2
[11] = tested on: Rattus norvegicus; test: The concentration required to induce head twich for 6 hours in rats when given sc (in vivo); format: functional; method in brief: as §2
[12] = tested on: Rattus norvegicus; test: The concentration required to induce head twich for 1 hours in rats when given po (in vivo); format: functional; method in brief: as §2
[13] = tested on: Rattus norvegicus; test: The concentration required to induce head twich for 1 hours in rats when given sc (in vivo); format: functional; method in brief: as §2
[14] = tested on: Rattus norvegicus; test: The concentration required to induce head twich for 16 hours in rats when given sc (in vivo); format: functional; method in brief: as §2

| Structure (SMILES) | IC50 [1] [nM] | IC50 [2] [nM] | IC50 [3] [nM] | also measured |
| --- | --- | --- | --- | --- |
| O=S1(=O)c2cccc3cccc(c23)N1CCCN1CCC(=C(c2ccc(F)cc2)c2ccc(F)cc2)CC1 | 11 | 50 | 603 |  |
| O=S1(=O)c2ccccc2-c2ccccc2N1CCCN1CC=C(c2ccccc2)CC1 | 10 | 10 | 110 |  |
| O=S1(=O)c2cccc3cccc(c23)N1CCCN1CCN(c2nsc3ccccc23)CC1 | 0.4 | 75 | 473 |  |
| O=S1(=O)c2cccc3cccc(c23)N1CCCN1CCN(c2ccc(C(F)(F)F)cc2)CC1 | 275 | > 1000 | > 1000 |  |
| O=S1(=O)c2cccc3cccc(c23)N1CCCN1CCC(c2ccccc2)CC1 | 0.2 | 27 | 385 |  |
| O=S1(=O)c2cccc3cccc(c23)N1CCCN1CCN(c2noc3ccccc23)CC1 | 2.3 | 144 | 990 |  |
| O=S1(=O)c2cccc3cccc(c23)N1CCCN1CCN(c2ccccc2)CC1 | 2.6 | 141 | > 1000 |  |
| O=S1(=O)c2cccc3cccc(c23)N1CCCN1CC=C(c2ccccc2)CC1 | 1 | 192 | 1000 |  |
| O=S1(=O)c2cccc3cccc(c23)N1CCCCN1CC=C(c2ccccc2)CC1 | 2.1 | 7.8 | 55 |  |
| O=S1(=O)c2cccc3cccc(c23)N1CCCN1CCN(c2ccccc2F)CC1 | 3 | 52 | > 1000 |  |
| O=C(c1ccc(F)cc1)C1CCN(CCCN2c3cccc4cccc(c34)S2(=O)=O)CC1 | 0.1 | 7.9 | 41 |  |
| CS(=O)(=O)N(CCCN1CC=C(c2ccccc2)CC1)c1cccc2ccccc12 | 5.1 | 75 | 275 |  |
| CCOC(=O)c1ccc(N2CCN(CCCN3c4cccc5cccc(c45)S3(=O)=O)CC2)cc1 | 200 | > 1000 | > 1000 |  |
| O=S1(=O)c2cccc3cccc(c23)N1CCCN1CCN(c2cccc(F)c2)CC1 | 18 | 688 | > 1000 |  |
| O=S(=O)(c1ccccc1)N(CCCN1CC=C(c2ccccc2)CC1)c1ccccc1 | 10 | 35 | 80 |  |
| O=S1(=O)c2cccc3cccc(c23)N1CCN1CCN(c2ccc(F)cc2)CC1 | 1 | 64 |  |  |

| Structure (SMILES) | IC50 [1] [nM] | IC50 [2] [nM] | IC50 [3] [nM] | also measured |
| --- | --- | --- | --- | --- |
| Cc1nc2sccn2c(=O)c1CCN1CCC(=C(c2ccc(F)cc2)c2ccc(F)cc2)CC1 [RITANSERIN] |  | 37 | 23 | Ki [4]: 29 nM; Ki [5]: 22 nM; Ki [6]: 6 nM; ED50 [7]: 0.09 mg/kg; ED50 [8]: 0.29 mg/kg; ED50 [9]: 18.4 mg/kg; ED50 [10]: 1.54 mg/kg; ED50 [11]: 0.55 mg/kg; ED50 [12]: 2.55 mg/kg; ED50 [13]: 0.38 mg/kg; ED50 [14]: > 5 mg/kg |
| COc1ccc(N2CCN(CCCN3c4cccc5cccc(c45)S3(=O)=O)CC2)cc1 | 25 | > 1000 | > 1000 |  |
| O=C1c2cccc3cccc(c23)N1CCCN1CC=C(c2ccccc2)CC1 | 9.8 | 580 | > 100 |  |
| O=S1(=O)N=C(N2CCN(CCCN3c4cccc5cccc(c45)S3(=O)=O)CC2)c2ccccc21 | 240 | 181 | > 1000 |  |
| CN(CCCN1CC=C(c2ccccc2)CC1)S(=O)(=O)c1cccc2ccccc12 | > 100 |  |  |  |
| O=S1(=O)c2cccc3cccc(c23)N1CCCN1CCN(c2ccc(Cl)cc2)CC1 | 5 | > 1000 | > 1000 |  |
| O=S1(=O)c2cccc3cccc(c23)N1CCCN1CCC(n2c(O)nc3ccccc32)CC1 | 7 | < 10 | 46 |  |
| O=S1(=O)c2cccc3cccc(c23)N1CCCN1CCN(c2ccc(O)cc2)CC1 | 0.3 | 110 | 508 |  |
| O=[N+]([O-])c1ccc(N2CCN(CCCN3c4cccc5cccc(c45)S3(=O)=O)CC2)cc1 | 25 | > 1000 | > 1000 |  |
| O=S1(=O)c2cccc3cccc(c23)N1CCCN1CCN(c2ccc(Br)cc2)CC1 | 7 | > 1000 | > 1000 |  |
| O=S1(=O)c2cccc3cccc(c23)N1CCCN1CCN(c2nc3ccccc3s2)CC1 | 540 | > 1000 | > 1000 |  |
| Cc1ccc(N2CCN(CCCN3c4cccc5cccc(c45)S3(=O)=O)CC2)cc1 | 4 | 700 | > 1000 |  |
| O=S1(=O)c2cccc3cccc(c23)N1CCN1CC=C(c2ccccc2)CC1 | 6.3 | 98 | > 100 |  |
| O=S1(=O)c2cccc3cccc(c23)N1CCCN1CCN(c2ncccn2)CC1 | 32 | > 1000 | > 1000 |  |
| O=S1(=O)c2cccc3cccc(c23)N1CCCN1CCN(c2ccccn2)CC1 | 6.3 | 269 | > 1000 |  |
